In brackets after ≈: the same amount, converted by molar mass.
Tested on: Mus musculus
Experiment: Toxicity in Kunming mouse assessed as mouse mortality at 5000 mg/kg, po administered in 24 hr duration measured after 7 days
Format: organism-based
Design: dose 5000 mg/kg, route oral
Conditions: in vivo, 168 h
Outline: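 Acute toxicity test in Kunming mice (18–22 g), each group treated with one compound. The compound was given orally within 24 h, and mice were then monitored continuously for up to 7 days for abnormal behaviour or death.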

SMILES	Activity
N#Cc1c(F)c(Cl)c2c(C(=O)c3ccccc3)c3n(c(=N)c2c1F)CCCN3	Non-toxic
COc1ccc(C(=O)c2c3n(c(=N)c4c(F)c(C#N)c(F)c(F)c24)CCCN3)cc1	Non-toxic

Tested on: H22
Experiment: Antitumor activity against mouse H22 cells xenografted in Kunming mouse assessed as tumor growth inhibition rate at 35 mg/kg, po administered for 10 days relative to control
Format: functional
Conditions: H22, 240 h
Outline: (§1)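 Tumour cells taken in exponential growth and inoculated subcutaneously into the right flank axilla. Mice randomised, 10 per group. Compound in 0.5% CMC-Na given intragastrically daily for 10 days. Solvent control got an equal volume of vehicle; positive control got cyclophosphamide 20 mg/kg i.p. in saline. Tumours weighed at sacrifice; inhibition rate calculated against solvent control.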

SMILES	inhibition in vivo at 35 mg/kg
COc1ccc(C(=O)c2c3n(c(=N)c4c(F)c(C#N)c(F)c(F)c24)CCCN3)cc1	34.7%

Tested on: SK-OV-3
Experiment: Anticancer activity against human SKOV3 cells after 72 hrs by MTT assay
Conditions: SK-OV-3, 72 h

SMILES	IC50
N#Cc1c(F)c(F)c2c(C(=O)c3ccc(Cl)cc3)c3n(c(=N)c2c1F)CCCN3	15.1 µg/mL (≈ 36.2 µM)
Cc1ccc(C(=O)c2c3n(c(=N)c4c(F)c(C#N)c(F)c(F)c24)CCCN3)cc1	33.9 µg/mL (≈ 85.5 µM)
COc1ccc(C(=O)c2c3n(c(=N)c4c(F)c(C#N)c(F)c(Cl)c24)CCO3)cc1	23.8 µg/mL (≈ 57.2 µM)
COc1ccc(C(=O)c2c3n(c(=N)c4c(Cl)c(C#N)c(Cl)c(Cl)c24)CCCN3)cc1	67.2 µg/mL (≈ 146 µM)
N#Cc1c(F)c(F)c2c(C(=O)c3ccccc3)c3n(c(=N)c2c1F)CCN3	0.2 µg/mL (≈ 0.543 µM)
N#Cc1c(F)c(Cl)c2c(C(=O)c3ccc(Cl)cc3)c3n(c(=N)c2c1F)CCN3	34.9 µg/mL (≈ 83.3 µM)
N#Cc1c(F)c(Cl)c2c(C(=O)c3ccccc3)c3n(c(=N)c2c1F)CCCN3	1.2 µg/mL (≈ 3.01 µM)
COc1ccc(C(=O)c2c3n(c(=N)c4c(F)c(C#N)c(F)c(F)c24)CCCN3)cc1	2.6 µg/mL (≈ 6.31 µM)

Tested on: HL-60
Experiment: Anticancer activity against human HL60 cells after 48 hrs by MTT assay
Conditions: HL-60, 48 h

SMILES	IC50
N#Cc1c(F)c(F)c2c(C(=O)c3ccc(Cl)cc3)c3n(c(=N)c2c1F)CCCN3	4.7 µg/mL (≈ 11.3 µM)
Cc1ccc(C(=O)c2c3n(c(=N)c4c(F)c(C#N)c(F)c(F)c24)CCCN3)cc1	4.7 µg/mL (≈ 11.9 µM)
COc1ccc(C(=O)c2c3n(c(=N)c4c(F)c(C#N)c(F)c(Cl)c24)CCO3)cc1	1 µg/mL (≈ 2.41 µM)
COc1ccc(C(=O)c2c3n(c(=N)c4c(Cl)c(C#N)c(Cl)c(Cl)c24)CCCN3)cc1	4.4 µg/mL (≈ 9.53 µM)
N#Cc1c(F)c(F)c2c(C(=O)c3ccccc3)c3n(c(=N)c2c1F)CCN3	0.001 µg/mL (≈ 0.00272 µM)
N#Cc1c(F)c(Cl)c2c(C(=O)c3ccc(Cl)cc3)c3n(c(=N)c2c1F)CCN3	0.3 µg/mL (≈ 0.716 µM)
N#Cc1c(F)c(Cl)c2c(C(=O)c3ccccc3)c3n(c(=N)c2c1F)CCCN3	0.01 µg/mL (≈ 0.0251 µM)
COc1ccc(C(=O)c2c3n(c(=N)c4c(F)c(C#N)c(F)c(F)c24)CCCN3)cc1	0.02 µg/mL (≈ 0.0485 µM)

Tested on: H22
Experiment: Antitumor activity against mouse H22 cells xenografted in Kunming mouse assessed as tumor growth inhibition rate at 20 mg/kg, po administered for 10 days relative to control
Format: functional
Conditions: H22, 240 h
Outline: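 H22 tumour cells were harvested in exponential growth and inoculated subcutaneously into the right flank axilla. Mice were randomised into groups of 10. Test compound in 0.5% CMC-Na was given intragastrically daily for 10 days. Solvent controls got an equal volume of CMC-Na, and positive controls got cyclophosphamide 20 mg/kg ip in saline. Tumours were weighed at sacrifice to give the inhibition rate.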

SMILES	inhibition in vivo at 20 mg/kg
N#Cc1c(F)c(Cl)c2c(C(=O)c3ccccc3)c3n(c(=N)c2c1F)CCCN3	12.1%

Tested on: H22
Experiment: Antitumor activity against mouse H22 cells xenografted in Kunming mouse assessed as tumor growth inhibition rate at 140 mg/kg, po administered for 10 days relative to control
Format: functional
Conditions: H22, 240 h
Outline: as §1

SMILES	inhibition in vivo at 140 mg/kg
COc1ccc(C(=O)c2c3n(c(=N)c4c(F)c(C#N)c(F)c(F)c24)CCCN3)cc1	29.3%

Tested on: CCRF S-180
Experiment: Antitumor activity against mouse S180 cells xenografted in po dosed Kunming mouse assessed as tumor tumor growth inhibition rate administered for 10 days relative to control
Format: functional, organism-based
Conditions: not given
Outline: as §1

SMILES	inhibition
N#Cc1c(F)c(Cl)c2c(C(=O)c3ccccc3)c3n(c(=N)c2c1F)CCCN3	Dose-dependent effect
COc1ccc(C(=O)c2c3n(c(=N)c4c(F)c(C#N)c(F)c(F)c24)CCCN3)cc1	Dose-dependent effect

Tested on: K562
Experiment: Anticancer activity against human K562 cells after 48 hrs by MTT assay
Conditions: K562, 48 h

SMILES	IC50
N#Cc1c(F)c(F)c2c(C(=O)c3ccc(Cl)cc3)c3n(c(=N)c2c1F)CCCN3	0.5 µg/mL (≈ 1.2 µM)
Cc1ccc(C(=O)c2c3n(c(=N)c4c(F)c(C#N)c(F)c(F)c24)CCCN3)cc1	0.7 µg/mL (≈ 1.77 µM)
COc1ccc(C(=O)c2c3n(c(=N)c4c(F)c(C#N)c(F)c(Cl)c24)CCO3)cc1	0.5 µg/mL (≈ 1.2 µM)
COc1ccc(C(=O)c2c3n(c(=N)c4c(Cl)c(C#N)c(Cl)c(Cl)c24)CCCN3)cc1	1.4 µg/mL (≈ 3.03 µM)
N#Cc1c(F)c(F)c2c(C(=O)c3ccccc3)c3n(c(=N)c2c1F)CCN3	0.08 µg/mL (≈ 0.217 µM)
N#Cc1c(F)c(Cl)c2c(C(=O)c3ccc(Cl)cc3)c3n(c(=N)c2c1F)CCN3	1.4 µg/mL (≈ 3.34 µM)
N#Cc1c(F)c(Cl)c2c(C(=O)c3ccccc3)c3n(c(=N)c2c1F)CCCN3	0.03 µg/mL (≈ 0.0752 µM)
COc1ccc(C(=O)c2c3n(c(=N)c4c(F)c(C#N)c(F)c(F)c24)CCCN3)cc1	0.01 µg/mL (≈ 0.0243 µM)

Tested on: CCRF S-180
Experiment: Antitumor activity against mouse S180 cells xenografted in Kunming mouse assessed as tumor growth inhibition rate at 60 mg/kg, po administered for 10 days relative to control
Format: functional
Conditions: CCRF S-180, 240 h
Outline: as §1

SMILES	inhibition in vivo at 60 mg/kg
N#Cc1c(F)c(Cl)c2c(C(=O)c3ccccc3)c3n(c(=N)c2c1F)CCCN3	41.1%
COc1ccc(C(=O)c2c3n(c(=N)c4c(F)c(C#N)c(F)c(F)c24)CCCN3)cc1	38%

Tested on: HepG2
Experiment: Anticancer activity against human HepG2 cells after 72 hrs by MTT assay
Conditions: HepG2, 72 h

SMILES	IC50
N#Cc1c(F)c(F)c2c(C(=O)c3ccc(Cl)cc3)c3n(c(=N)c2c1F)CCCN3	8.4 µg/mL (≈ 20.2 µM)
Cc1ccc(C(=O)c2c3n(c(=N)c4c(F)c(C#N)c(F)c(F)c24)CCCN3)cc1	2.4 µg/mL (≈ 6.05 µM)
COc1ccc(C(=O)c2c3n(c(=N)c4c(F)c(C#N)c(F)c(Cl)c24)CCO3)cc1	2 µg/mL (≈ 4.81 µM)
COc1ccc(C(=O)c2c3n(c(=N)c4c(Cl)c(C#N)c(Cl)c(Cl)c24)CCCN3)cc1	400 µg/mL (≈ 866 µM)
N#Cc1c(F)c(F)c2c(C(=O)c3ccccc3)c3n(c(=N)c2c1F)CCN3	1.2 µg/mL (≈ 3.26 µM)
N#Cc1c(F)c(Cl)c2c(C(=O)c3ccc(Cl)cc3)c3n(c(=N)c2c1F)CCN3	12.4 µg/mL (≈ 29.6 µM)
N#Cc1c(F)c(Cl)c2c(C(=O)c3ccccc3)c3n(c(=N)c2c1F)CCCN3	0.3 µg/mL (≈ 0.752 µM)
COc1ccc(C(=O)c2c3n(c(=N)c4c(F)c(C#N)c(F)c(F)c24)CCCN3)cc1	0.8 µg/mL (≈ 1.94 µM)

Tested on: H22
Experiment: Antitumor activity against mouse H22 cells xenografted in Kunming mouse assessed as tumor growth inhibition rate at 70 mg/kg, po administered for 10 days relative to control
Format: functional
Conditions: H22, 240 h
Outline: as §1

SMILES	inhibition in vivo at 70 mg/kg
COc1ccc(C(=O)c2c3n(c(=N)c4c(F)c(C#N)c(F)c(F)c24)CCCN3)cc1	45.6%

Tested on: H22
Experiment: Antitumor activity against mouse H22 cells xenografted in Kunming mouse assessed as tumor growth inhibition rate at 80 mg/kg, po administered for 10 days relative to control
Format: functional
Conditions: H22, 240 h
Outline: as §1

SMILES	inhibition in vivo at 80 mg/kg
N#Cc1c(F)c(Cl)c2c(C(=O)c3ccccc3)c3n(c(=N)c2c1F)CCCN3	28.2%

Tested on: H22
Experiment: Antitumor activity against mouse H22 cells xenografted in Kunming mouse assessed as tumor growth inhibition rate at 240 mg/kg, po administered for 10 days relative to control
Format: functional
Conditions: H22, 240 h
Outline: as §1

SMILES	inhibition in vivo at 240 mg/kg
N#Cc1c(F)c(Cl)c2c(C(=O)c3ccccc3)c3n(c(=N)c2c1F)CCCN3	0%

Tested on: not listed separately
Experiment: Lipophilicity, log P of the compound
Format: physicochemical
Conditions: octanol/water

SMILES	logP
N#Cc1c(F)c(F)c2c(C(=O)c3ccc(Cl)cc3)c3n(c(=N)c2c1F)CCCN3	3.44
Cc1ccc(C(=O)c2c3n(c(=N)c4c(F)c(C#N)c(F)c(F)c24)CCCN3)cc1	3.21
COc1ccc(C(=O)c2c3n(c(=N)c4c(F)c(C#N)c(F)c(Cl)c24)CCO3)cc1	3.21
COc1ccc(C(=O)c2c3n(c(=N)c4c(Cl)c(C#N)c(Cl)c(Cl)c24)CCCN3)cc1	4.1
N#Cc1c(F)c(F)c2c(C(=O)c3ccccc3)c3n(c(=N)c2c1F)CCN3	2.63
N#Cc1c(F)c(Cl)c2c(C(=O)c3ccc(Cl)cc3)c3n(c(=N)c2c1F)CCN3	4
N#Cc1c(F)c(Cl)c2c(C(=O)c3ccccc3)c3n(c(=N)c2c1F)CCCN3	3.35
COc1ccc(C(=O)c2c3n(c(=N)c4c(F)c(C#N)c(F)c(F)c24)CCCN3)cc1	2.7

Tested on: CCRF S-180
Experiment: Antitumor activity against mouse S180 cells xenografted in Kunming mouse assessed as tumor growth inhibition rate at 180 mg/kg, po administered for 10 days relative to control
Format: functional
Conditions: CCRF S-180, 240 h
Outline: as §1

SMILES	inhibition in vivo at 180 mg/kg
N#Cc1c(F)c(Cl)c2c(C(=O)c3ccccc3)c3n(c(=N)c2c1F)CCCN3	52.8%
COc1ccc(C(=O)c2c3n(c(=N)c4c(F)c(C#N)c(F)c(F)c24)CCCN3)cc1	19.1%

Tested on: CCRF S-180
Experiment: Antitumor activity against mouse S180 cells xenografted in Kunming mouse assessed as tumor growth inhibition rate at 20 mg/kg, po administered for 10 days relative to control
Format: functional
Conditions: CCRF S-180, 240 h
Outline: as §1

SMILES	inhibition in vivo at 20 mg/kg
N#Cc1c(F)c(Cl)c2c(C(=O)c3ccccc3)c3n(c(=N)c2c1F)CCCN3	42.8%
COc1ccc(C(=O)c2c3n(c(=N)c4c(F)c(C#N)c(F)c(F)c24)CCCN3)cc1	35.9%

Tested on: A-431
Experiment: Anticancer activity against human A431 cells after 72 hrs by MTT assay
Conditions: A-431, 72 h

SMILES	IC50
N#Cc1c(F)c(F)c2c(C(=O)c3ccc(Cl)cc3)c3n(c(=N)c2c1F)CCCN3	4.3 µg/mL (≈ 10.3 µM)
Cc1ccc(C(=O)c2c3n(c(=N)c4c(F)c(C#N)c(F)c(F)c24)CCCN3)cc1	2.1 µg/mL (≈ 5.3 µM)
COc1ccc(C(=O)c2c3n(c(=N)c4c(F)c(C#N)c(F)c(Cl)c24)CCO3)cc1	2.1 µg/mL (≈ 5.05 µM)
COc1ccc(C(=O)c2c3n(c(=N)c4c(Cl)c(C#N)c(Cl)c(Cl)c24)CCCN3)cc1	56.9 µg/mL (≈ 123 µM)
N#Cc1c(F)c(F)c2c(C(=O)c3ccccc3)c3n(c(=N)c2c1F)CCN3	0.8 µg/mL (≈ 2.17 µM)
N#Cc1c(F)c(Cl)c2c(C(=O)c3ccc(Cl)cc3)c3n(c(=N)c2c1F)CCN3	5 µg/mL (≈ 11.9 µM)
N#Cc1c(F)c(Cl)c2c(C(=O)c3ccccc3)c3n(c(=N)c2c1F)CCCN3	0.5 µg/mL (≈ 1.25 µM)
COc1ccc(C(=O)c2c3n(c(=N)c4c(F)c(C#N)c(F)c(F)c24)CCCN3)cc1	1.1 µg/mL (≈ 2.67 µM)

Reference: ChEMBL document CHEMBL1759888, “Biological evaluation of polyhalo 1,3-diazaheterocycle fused isoquinolin-1(2H)-imine derivatives” (Eur J Med Chem, 2011)
